Laboratory results: ChEMBL document CHEMBL4316612, “Synthesis of novel dihydrotriazine derivatives bearing 1,3-diaryl pyrazole moieties as potential antibacterial agents” (Bioorg Med Chem Lett, 2019)
Converted amounts (≈) assume the structure as drawn.

Experiments:
Staphylococcus aureus [1] = assay: Antibacterial activity against Staphylococcus aureus RN4220 after 24 hrs by microtiter ELISA; assay type: functional; settings: RN4220, 24 h
In short: (§1)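 Broth microdilution MIC. Bacteria grown to mid-log phase in Mueller-Hinton broth, diluted 1000-fold, and inoculated at 10^5 CFU/mL. Compounds in DMSO (final ≤0.05%) were given as two-fold serial dilutions, final 64-0.25 µg/mL. Plates were incubated 24 h at 37 °C and growth read at 650 nm. MIC is the lowest concentration giving complete growth inhibition. Three independent experiments; oxacillin and norfloxacin served as positive controls.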

Streptococcus mutans = assay: Antibacterial activity against Streptococcus mutans 3289 after 24 hrs by microtiter ELISA; assay type: functional; settings: Streptococcus mutans, 3289, 24 h
In short: (§2)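 Two-fold serial broth dilution in Mueller-Hinton broth, final 64-0.25 µg/mL; compounds in DMSO (final ≤0.05%). Mid-log cultures diluted 1000-fold, inoculum 10^5 CFU/mL; oxacillin and norfloxacin as positive controls. After 24 h at 37 °C, growth read at 650 nm on a microtiter ELISA reader; MIC = lowest level giving complete growth inhibition. Run three times.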

Escherichia coli = assay: Antibacterial activity against Escherichia coli KCTC 1924 after 24 hrs by microtiter ELISA; assay type: functional; settings: KCTC 1924, 24 h; in short: as §2
Candida albicans = assay: Antifungal activity against Candida albicans 7535 after 24 hrs by microtiter ELISA; assay type: functional; settings: Candida albicans, 7535, 24 h; in short: as §2
Staphylococcus aureus [2] = assay: Antibacterial activity against methicillin-resistant Staphylococcus aureus CCARM 3167 after 24 hrs by microtiter ELISA; assay type: functional; settings: CCARM 3167, 24 h; in short: as §1
Staphylococcus aureus [3] = assay: Antibacterial activity against methicillin-resistant Staphylococcus aureus CCARM 3506 after 24 hrs by microtiter ELISA; assay type: functional; settings: CCARM 3506, 24 h; in short: as §1
Staphylococcus aureus [4] = assay: Antibacterial activity against quinolone-resistant Staphylococcus aureus CCARM 3505 after 24 hrs by microtiter ELISA; assay type: functional; settings: CCARM 3505, 24 h; in short: as §1
Staphylococcus aureus [5] = assay: Antibacterial activity against quinolone-resistant Staphylococcus aureus CCARM 3519 after 24 hrs by microtiter ELISA; assay type: functional; settings: CCARM 3519, 24 h; in short: as §1
L02 = assay: Cytotoxicity against human L02 cells assessed as inhibition of cell growth measured after 24 hrs by MTT assay; assay type: cell-based; settings: L02, 24 h
In short: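 L02 normal human liver cells seeded at 1.8 × 10^4 cells/well in DMEM with 10% FBS and antimycotic. Exposed 24 h at 37 °C, 5% CO2 to 200-1.625 µM, compounds in 10% DMSO. MTT (2.5 mg/mL) added for 4 h, formazan dissolved in DMSO, OD at 570 nm. Untreated cells as negative control; IC50 = 50% growth inhibition; triplicate.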

SMILES | MIC (Staphylococcus aureus [1]) | MIC (Streptococcus mutans) | MIC (Escherichia coli) | MIC (Candida albicans) | MIC (Staphylococcus aureus [2]) | MIC (Staphylococcus aureus [3]) | MIC (Staphylococcus aureus [4]) | MIC (Staphylococcus aureus [5]) | IC50 (L02)
NC1=NC(c2cn(-c3ccc([N+](=O)[O-])cc3[N+](=O)[O-])nc2-c2ccccc2F)N=C(N2CCOCC2)N1 (centres undefined) | 64 µg/mL (≈ 126 µM) | > 64 µg/mL | 64 µg/mL (≈ 126 µM) | 64 µg/mL (≈ 126 µM) | 64 µg/mL (≈ 126 µM) | 32 µg/mL (≈ 62.8 µM) | 64 µg/mL (≈ 126 µM) | 64 µg/mL (≈ 126 µM) | –
CN(C)C1=NC(c2cn(-c3ccc([N+](=O)[O-])cc3[N+](=O)[O-])nc2-c2ccccc2)N=C(N)N1 (centres undefined) | 32 µg/mL (≈ 71.2 µM) | 64 µg/mL (≈ 142 µM) | 32 µg/mL (≈ 71.2 µM) | 32 µg/mL (≈ 71.2 µM) | 32 µg/mL (≈ 71.2 µM) | 64 µg/mL (≈ 142 µM) | 32 µg/mL (≈ 71.2 µM) | 64 µg/mL (≈ 142 µM) | –
CN(C)C1=NC(c2cn(-c3ccc([N+](=O)[O-])cc3[N+](=O)[O-])nc2-c2ccccc2F)N=C(N)N1 (centres undefined) | 64 µg/mL (≈ 137 µM) | 64 µg/mL (≈ 137 µM) | 32 µg/mL (≈ 68.5 µM) | 32 µg/mL (≈ 68.5 µM) | 64 µg/mL (≈ 137 µM) | 32 µg/mL (≈ 68.5 µM) | 64 µg/mL (≈ 137 µM) | 64 µg/mL (≈ 137 µM) | –
CCC(C)n1ncn(-c2ccc(N3CCN(c4ccc(OCC5COC(Cn6cncn6)(c6ccc(Cl)cc6Cl)O5)cc4)CC3)cc2)c1=O (centres undefined) [ITRACONAZOLE] | – | – | – | 0.6 µg/mL (≈ 0.85 µM) | – | – | – | – | –
COc1cccc(-c2nn(-c3ccc([N+](=O)[O-])cc3[N+](=O)[O-])cc2C2N=C(N)NC(N(C)C)=N2)c1 (centres undefined) | 32 µg/mL (≈ 66.7 µM) | 64 µg/mL (≈ 133 µM) | 32 µg/mL (≈ 66.7 µM) | 32 µg/mL (≈ 66.7 µM) | 32 µg/mL (≈ 66.7 µM) | 32 µg/mL (≈ 66.7 µM) | 64 µg/mL (≈ 133 µM) | 64 µg/mL (≈ 133 µM) | –
CN(C)C1=NC(c2cn(-c3ccccc3)nc2-c2ccc(Br)cc2)N=C(N)N1 (centres undefined) | 8 µg/mL (≈ 18.3 µM) | 16 µg/mL (≈ 36.5 µM) | 8 µg/mL (≈ 18.3 µM) | 8 µg/mL (≈ 18.3 µM) | 4 µg/mL (≈ 9.13 µM) | 4 µg/mL (≈ 9.13 µM) | 16 µg/mL (≈ 36.5 µM) | 16 µg/mL (≈ 36.5 µM) | –
NC1=NC(c2cn(-c3ccc([N+](=O)[O-])cc3[N+](=O)[O-])nc2-c2ccccc2Cl)N=C(N2CCOCC2)N1 (centres undefined) | 32 µg/mL (≈ 60.8 µM) | 64 µg/mL (≈ 122 µM) | 64 µg/mL (≈ 122 µM) | 64 µg/mL (≈ 122 µM) | 32 µg/mL (≈ 60.8 µM) | 32 µg/mL (≈ 60.8 µM) | 32 µg/mL (≈ 60.8 µM) | 64 µg/mL (≈ 122 µM) | –
CN(C)C1=NC(c2cn(-c3ccc([N+](=O)[O-])cc3[N+](=O)[O-])nc2-c2ccc(Cl)cc2Cl)N=C(N)N1 (centres undefined) | 8 µg/mL (≈ 15.4 µM) | 8 µg/mL (≈ 15.4 µM) | 8 µg/mL (≈ 15.4 µM) | 8 µg/mL (≈ 15.4 µM) | 4 µg/mL (≈ 7.72 µM) | 4 µg/mL (≈ 7.72 µM) | 8 µg/mL (≈ 15.4 µM) | 16 µg/mL (≈ 30.9 µM) | > 100 µM
CN(C)C1=NC(c2cn(-c3ccccc3)nc2-c2ccc(Cl)cc2)N=C(N)N1 (centres undefined) | 8 µg/mL (≈ 20.3 µM) | 32 µg/mL (≈ 81.2 µM) | 8 µg/mL (≈ 20.3 µM) | 8 µg/mL (≈ 20.3 µM) | 16 µg/mL (≈ 40.6 µM) | 8 µg/mL (≈ 20.3 µM) | 16 µg/mL (≈ 40.6 µM) | 16 µg/mL (≈ 40.6 µM) | –
CN(C)C1=NC(c2cn(-c3ccc([N+](=O)[O-])cc3[N+](=O)[O-])nc2-c2ccccc2[N+](=O)[O-])N=C(N)N1 (centres undefined) | > 64 µg/mL | > 64 µg/mL | > 64 µg/mL | > 64 µg/mL | > 64 µg/mL | > 64 µg/mL | > 64 µg/mL | > 64 µg/mL | –
NC1=NC(c2cn(-c3ccc([N+](=O)[O-])cc3[N+](=O)[O-])nc2-c2ccccc2[N+](=O)[O-])N=C(N2CCOCC2)N1 (centres undefined) | > 64 µg/mL | > 64 µg/mL | > 64 µg/mL | > 64 µg/mL | > 64 µg/mL | > 64 µg/mL | > 64 µg/mL | > 64 µg/mL | –
CN(C)C1=NC(c2cn(-c3ccccc3)nc2-c2cccc(Cl)c2)N=C(N)N1 (centres undefined) | 4 µg/mL (≈ 10.2 µM) | 16 µg/mL (≈ 40.6 µM) | 8 µg/mL (≈ 20.3 µM) | 8 µg/mL (≈ 20.3 µM) | 16 µg/mL (≈ 40.6 µM) | 16 µg/mL (≈ 40.6 µM) | 32 µg/mL (≈ 81.2 µM) | 32 µg/mL (≈ 81.2 µM) | –
Cc1ccc(-c2nn(-c3ccccc3)cc2C2N=C(N)NC(N(C)C)=N2)cc1 (centres undefined) | 32 µg/mL (≈ 85.7 µM) | 64 µg/mL (≈ 171 µM) | 32 µg/mL (≈ 85.7 µM) | 32 µg/mL (≈ 85.7 µM) | 16 µg/mL (≈ 42.8 µM) | 32 µg/mL (≈ 85.7 µM) | 64 µg/mL (≈ 171 µM) | 64 µg/mL (≈ 171 µM) | –
CN(C)C1=NC(c2cn(-c3ccccc3)nc2-c2ccccc2)N=C(N)N1 (centres undefined) | 32 µg/mL (≈ 89 µM) | > 64 µg/mL | 64 µg/mL (≈ 178 µM) | > 64 µg/mL | 32 µg/mL (≈ 89 µM) | 32 µg/mL (≈ 89 µM) | 32 µg/mL (≈ 89 µM) | 64 µg/mL (≈ 178 µM) | –
Cc1ccc(-c2nn(-c3ccc([N+](=O)[O-])cc3[N+](=O)[O-])cc2C2N=C(N)NC(N(C)C)=N2)cc1 (centres undefined) | 16 µg/mL (≈ 34.5 µM) | 16 µg/mL (≈ 34.5 µM) | 16 µg/mL (≈ 34.5 µM) | 64 µg/mL (≈ 138 µM) | 8 µg/mL (≈ 17.3 µM) | 8 µg/mL (≈ 17.3 µM) | 8 µg/mL (≈ 17.3 µM) | 16 µg/mL (≈ 34.5 µM) | –
